Our source for the MIC values is ChEMBL document CHEMBL3124818, “Synthesis and antimicrobial evaluation of amide derivatives of benzodifuran-2-carboxylic acid” (2014).

What all share (type): functional
One assay relates to Candida albicans. The assay is described as follows: Antifungal activity against Candida albicans by broth dilution method. In a few lines:
(§1)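 Broth dilution screen. Compounds tested at 40 μg to 600 μg. MIC was read as the lowest concentration preventing visible growth. Solvent controls were included. Ciprofloxacin (antibacterial) and fluconazole (antifungal) were run under similar conditions as reference drugs.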

Another assay deals with Bacillus subtilis. The assay is described as follows: Antibacterial activity against Bacillus subtilis by broth dilution method. An outline of the steps:
as §1

A further assay has as its system Pseudomonas aeruginosa. Nature of the assay: Antibacterial activity against Pseudomonas aeruginosa by broth dilution method. In a few lines:
as §1
In general terms: Dilution methods test growth across graded concentrations, often in twofold steps.

Another assay deals with Escherichia coli. The assay is described as follows: Antibacterial activity against Escherichia coli by broth dilution method. In a few lines: as §1
For the next assay, the system named is Staphylococcus aureus. Nature of the assay: Antibacterial activity against Staphylococcus aureus by broth dilution method. An outline of the steps:
as §1

In brackets after ≈: the same amount, converted by molar mass. Bounds are passed on as bounds.

The MIC is the lowest concentration found to suppress growth. Lower therefore signals greater potency. As to `Cc1coc2cc3oc(C(=O)Nc4ccc(C(=O)O)cc4)c(C)c3cc12`, the MIC against Candida albicans was 600 µg/mL (≈ 1720 µM); in the assay with Bacillus subtilis, 160 µg/mL (≈ 458 µM); against Pseudomonas aeruginosa, 600 µg/mL (≈ 1720 µM); with Escherichia coli it was 400 µg/mL (≈ 1150 µM); against Staphylococcus aureus, 600 µg/mL (≈ 1720 µM).

In the case of `COc1ccc(NC(=O)c2oc3cc4occ(C)c4cc3c2C)cc1`, the MIC against Candida albicans was ≥ 600 µg/mL; against Bacillus subtilis it was 400 µg/mL (≈ 1190 µM); in the assay with Pseudomonas aeruginosa, ≥ 600 µg/mL; against Escherichia coli it was ≥ 600 µg/mL; against Staphylococcus aureus, 160 µg/mL (≈ 477 µM).

For the molecule `Cc1coc2cc3oc(C(=O)Nc4ccc(Cl)cc4)c(C)c3cc12`, the MIC is ≥ 600 µg/mL in the assay with Candida albicans; 200 µg/mL (≈ 589 µM) in the assay with Bacillus subtilis; ≥ 600 µg/mL against Pseudomonas aeruginosa; 200 µg/mL (≈ 589 µM) in the assay with Escherichia coli; 400 µg/mL (≈ 1180 µM) in the assay on Staphylococcus aureus.

In the case of `Cc1coc2cc3oc(C(=O)Nc4ccc(O)cc4)c(C)c3cc12`, the MIC is ≥ 600 µg/mL against Candida albicans; 200 µg/mL (≈ 622 µM) in the assay on Bacillus subtilis; ≥ 600 µg/mL in the assay with Pseudomonas aeruginosa; 600 µg/mL (≈ 1870 µM) against Escherichia coli; 600 µg/mL (≈ 1870 µM) in the assay with Staphylococcus aureus.

Take `Cc1ccc(NC(=O)c2oc3cc4occ(C)c4cc3c2C)cc1`: the MIC was ≥ 600 µg/mL against Candida albicans; 200 µg/mL (≈ 626 µM) against Bacillus subtilis; ≥ 600 µg/mL in the assay on Pseudomonas aeruginosa; ≥ 600 µg/mL in the assay with Escherichia coli; 200 µg/mL (≈ 626 µM) in the assay on Staphylococcus aureus.

`Cc1coc2cc3oc(C(=O)N4CCOCC4)c(C)c3cc12`: the MIC in the assay on Candida albicans was ≥ 600 µg/mL; with Bacillus subtilis, 200 µg/mL (≈ 668 µM); with Pseudomonas aeruginosa, ≥ 600 µg/mL; with Escherichia coli, 600 µg/mL (≈ 2000 µM); against Staphylococcus aureus it was 400 µg/mL (≈ 1340 µM).

For `Cc1coc2cc3oc(C(=O)N4CCc5ccccc5C4)c(C)c3cc12`, the MIC against Candida albicans was 600 µg/mL (≈ 1740 µM); against Bacillus subtilis, 160 µg/mL (≈ 463 µM); in the assay with Pseudomonas aeruginosa, ≥ 600 µg/mL; against Escherichia coli, ≥ 600 µg/mL; with Staphylococcus aureus, 400 µg/mL (≈ 1160 µM).

Take `Cc1coc2cc3oc(C(=O)N4CCCC4)c(C)c3cc12`: the MIC is 600 µg/mL (≈ 2120 µM) in the assay on Candida albicans; 400 µg/mL (≈ 1410 µM) against Bacillus subtilis; ≥ 600 µg/mL in the assay on Pseudomonas aeruginosa; 400 µg/mL (≈ 1410 µM) with Escherichia coli; 160 µg/mL (≈ 565 µM) with Staphylococcus aureus.

In the case of `Cc1coc2cc3oc(C(=O)Nc4ccccc4)c(C)c3cc12`, the MIC turned out to be 600 µg/mL (≈ 1970 µM) against Candida albicans; 400 µg/mL (≈ 1310 µM) against Bacillus subtilis; 600 µg/mL (≈ 1970 µM) in the assay with Pseudomonas aeruginosa; 600 µg/mL (≈ 1970 µM) against Escherichia coli; 600 µg/mL (≈ 1970 µM) against Staphylococcus aureus.

In the case of `Cc1coc2cc3oc(C(=O)N4CCCCC4)c(C)c3cc12`, the MIC against Candida albicans is ≥ 600 µg/mL; against Bacillus subtilis, 200 µg/mL (≈ 673 µM); in the assay with Pseudomonas aeruginosa it was ≥ 600 µg/mL; with Escherichia coli, 600 µg/mL (≈ 2020 µM); in the assay with Staphylococcus aureus, 400 µg/mL (≈ 1350 µM).

In the case of `OC(Cn1cncn1)(Cn1cncn1)c1ccc(F)cc1F` [FLUCONAZOLE], it took 5 µg/mL (≈ 16.3 µM) to inhibit growth in the assay on Candida albicans (MIC).

For the molecule `O=C(O)c1cn(C2CC2)c2cc(N3CCNCC3)c(F)cc2c1=O` [CIPROFLOXACIN], the MIC came to 2 µg/mL (≈ 6.04 µM) with Bacillus subtilis, 7.5 µg/mL (≈ 22.6 µM) with Pseudomonas aeruginosa, 15 µg/mL (≈ 45.3 µM) against Escherichia coli and 5 µg/mL (≈ 15.1 µM) against Staphylococcus aureus.

As to `CCN(CC)C(=O)c1oc2cc3occ(C)c3cc2c1C`, the MIC against Candida albicans stood at 600 µg/mL (≈ 2100 µM); against Bacillus subtilis, 400 µg/mL (≈ 1400 µM); with Pseudomonas aeruginosa it was 600 µg/mL (≈ 2100 µM); with Escherichia coli it was 400 µg/mL (≈ 1400 µM); with Staphylococcus aureus, 160 µg/mL (≈ 561 µM).
